Data taken from ChEMBL document CHEMBL1125133, “Benzodiazepine receptor binding activity of 9-(1-phenylethyl)purines” (J Med Chem, 1990).

Legend:
[1] = molecular target: GABA-A receptor; anion channel; assay: Inhibitory concentration against specific binding of [3H]diazepam to Benzodiazepine receptor in rat brain; type: tissue-based
[2] = molecular target: T1, GABA-A receptor; anion channel (Rattus norvegicus) (UniProt O09028+P15431+P18506+P18508+P19969+P20236+P23574+P23576+P28471+P28473+P30191+P62813+P63079+P63138+Q91ZM7+Q9ES14); assay: Inhibition of [3H]diazepam binding to rat brain GABA-A Benzodiazepine receptor at 100 uM
Rattus norvegicus = species on record: Rattus norvegicus; assay: Percent change in conflict responding in Long-Evans rats; type: functional
Summary of the method: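 Long-Evans rats on a modified Geller–Seifter conflict schedule. Dosed by oral gavage at 25 mg/kg as a 0.5% methylcellulose suspension, with chlordiazepoxide at 20 mg/kg. Read-out is percent change in conflict responding, mean ±.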

[3] = molecular target: T1, GABA-A receptor; anion channel (Rattus norvegicus); assay: Inhibition of [3H]-diazepam binding to rat brain GABA-A benzodiazepine receptor at 100 uM

IC50 [1] | Structure (SMILES) | Change (Rattus norvegicus) | other results
1.2 µM | CSc1ncnc2c1ncn2C(C)c1cccc(O)c1 (racemic) | – | –
– | CC(c1cccc(O)c1)n1cnc2c(S)ncnc21 (racemic) | – | inhibition [2]: 64%
– | CC(=O)Oc1cccc(Cn2cnc3c(N(C)C)ncnc32)c1 | 2% | –
– | CN(C)c1ncnc2c1ncn2Cc1cccc(O)c1 | 2% | –
2.2 µM | CC(c1cccc(O)c1)n1cnc2c(O)ncnc21 (racemic) | – | –
0.16 µM | CC(c1cccc(N)c1)n1cnc2c(N(C)C)ncnc21 (racemic) | -22% | –
100 µM | C[C@H](c1ccccc1)n1cnc2c(N(C)C)ncnc21 | – | –
0.38 µM | CC(=O)Oc1cccc(C(C)n2cnc3c(N(C)C)ncnc32)c1 (racemic) | – | –
– | C[C@@H](c1ccccc1)n1cnc2c(N(C)C)ncnc21 | 5% | –
1.7 µM | CSc1ncnc2c1ncn2C(C)c1cccc(OC(C)=O)c1 (racemic) | – | –
– | CSc1ncnc2c1ncn2Cc1ccccc1 | 13% | –
0.48 µM | CC(c1cccc(O)c1)n1cnc2c(N(C)C)ncnc21 (racemic) | -7% | –
– | CC(=O)Oc1cccc(C(C)n2cnc3c(O)ncnc32)c1 (racemic) | – | inhibition [3]: 68%
0.52 µM | CC(c1cccc(N)c1)n1c(Br)nc2c(N(C)C)ncnc21 (racemic) | 5% | –
